ChEMBL document CHEMBL1149315, “Insertion of an aspartic acid moiety into cyclic pseudopeptides: synthesis and biological characterization of potent antagonists for the human Tachykinin NK-2 receptor” (J Med Chem, 2004)

Columns and labels:
[1] = target: T1, Substance-K receptor (Homo sapiens, UniProt P21452); test: Displacement of [125I]neurokinin A from human NK2 receptor expressed in CHOK1 cells; assay type: cell-based, CHO-K1
T1 sequence (P21452 whole entry): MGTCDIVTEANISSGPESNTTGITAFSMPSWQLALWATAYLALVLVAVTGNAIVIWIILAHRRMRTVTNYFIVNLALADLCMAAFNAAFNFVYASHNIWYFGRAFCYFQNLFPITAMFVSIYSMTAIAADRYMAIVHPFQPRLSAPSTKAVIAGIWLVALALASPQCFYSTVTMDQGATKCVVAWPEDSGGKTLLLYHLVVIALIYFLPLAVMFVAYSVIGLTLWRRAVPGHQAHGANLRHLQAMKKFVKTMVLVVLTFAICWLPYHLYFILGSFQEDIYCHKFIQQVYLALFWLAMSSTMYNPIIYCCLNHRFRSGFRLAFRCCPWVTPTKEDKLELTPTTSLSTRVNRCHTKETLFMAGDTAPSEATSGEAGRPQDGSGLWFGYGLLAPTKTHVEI
Outline: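 Competition binding was run on membranes of cells stably transfected with the human receptor: U-373MG for NK-1, CHO-K1 for NK-2 and NK-3. NK-1 used [3H][Sar9]SP sulfone at 1.2 nM. Affinity is given as pKi (−log Ki).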

[2] = target: T2, Substance-K receptor (Rattus norvegicus) (UniProt P16610); test: Antagonist activity at NK2 receptor in rat urinary bladder assessed as effect on beta-Ala8]NKA(4-10)-induced mechanical activity; assay type: functional; conditions: filed as antagonist
T2 sequence (whole entry): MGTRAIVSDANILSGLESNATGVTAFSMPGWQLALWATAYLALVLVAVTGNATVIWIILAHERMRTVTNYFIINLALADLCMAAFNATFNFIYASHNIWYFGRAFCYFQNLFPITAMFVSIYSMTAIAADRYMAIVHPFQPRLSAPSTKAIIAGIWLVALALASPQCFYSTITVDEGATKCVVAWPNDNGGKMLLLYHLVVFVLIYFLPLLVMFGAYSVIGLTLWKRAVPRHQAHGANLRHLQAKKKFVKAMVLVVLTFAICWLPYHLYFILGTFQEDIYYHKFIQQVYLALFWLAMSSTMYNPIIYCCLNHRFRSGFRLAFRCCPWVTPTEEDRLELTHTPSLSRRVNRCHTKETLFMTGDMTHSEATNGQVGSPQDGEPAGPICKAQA
Outline: (§1)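 Isolated smooth muscle strips were held in oxygenated (96% O2/4% CO2) Krebs–Henseleit at NaCl 119, NaHCO3 25, KH2PO4 1.2, MgSO4 1.5, CaCl2 2.5, KCl 4.7 and glucose 11 mM. Cumulative agonist concentration–response curves were run after 15 min antagonist incubation. pKB = log(dose ratio − 1) − log[antagonist], as the mean of individual values.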

[3] = target: T3, Substance-K receptor (Oryctolagus cuniculus) (UniProt P79218); test: Antagonist activity at NK2 receptor in rabbit pulmonary artery assessed as effect on neurokinin A-induced mechanical activity; assay type: functional; conditions: filed as antagonist; outline: as §1
T3 sequence (whole entry): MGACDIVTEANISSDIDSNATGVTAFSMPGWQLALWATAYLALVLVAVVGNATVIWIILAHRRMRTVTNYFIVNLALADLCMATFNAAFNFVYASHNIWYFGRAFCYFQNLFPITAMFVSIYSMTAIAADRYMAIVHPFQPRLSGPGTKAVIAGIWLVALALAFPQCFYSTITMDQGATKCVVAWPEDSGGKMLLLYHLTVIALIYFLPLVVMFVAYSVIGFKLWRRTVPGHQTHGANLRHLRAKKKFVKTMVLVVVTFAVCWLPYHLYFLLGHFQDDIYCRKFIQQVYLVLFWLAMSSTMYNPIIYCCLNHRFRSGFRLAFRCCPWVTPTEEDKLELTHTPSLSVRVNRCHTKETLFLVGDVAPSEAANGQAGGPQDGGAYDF

| Ki [1] | pKb [2] | pKb [3] | SMILES |
| --- | --- | --- | --- |
| 0.2 nM (antagonist) | 8.9 | – | O=C1C[C@@H](N2CCC(N3CCCCC3)CC2)C(=O)NC[C@@H](Cc2ccccc2)NC(=O)[C@H](Cc2ccccc2)NC(=O)[C@H](Cc2c[nH]c3ccccc23)N1 |
| 0.398 nM (antagonist) | 9.2 | – | CN1CCN([C@@H]2CC(=O)N[C@@H](Cc3c[nH]c4ccccc34)C(=O)N[C@@H](Cc3ccccc3)C(=O)N[C@H](Cc3ccccc3)CNC2=O)CC1 |
| 6.31 nM (antagonist) | 7.8 | – | O=C1C[C@H](NC2CCOCC2)C(=O)N[C@@H](Cc2c[nH]c3ccccc23)C(=O)N[C@@H](Cc2ccccc2)C(=O)N[C@H](Cc2ccccc2)CN1 |
| 0.126 nM (antagonist) | 9.6 | – | CC(=O)N1CCN([C@@H]2CC(=O)N[C@@H](Cc3c[nH]c4ccccc34)C(=O)N[C@@H](Cc3ccccc3)C(=O)N[C@H](Cc3ccccc3)CNC2=O)CC1 |
| 25.1 nM (antagonist) | 7.7 | – | CC(=O)N[C@@H]1[C@@H](O)[C@H](O)[C@@H](CO)O[C@H]1NC(=O)C[C@H](NC(C)=O)C(=O)N[C@@H]1CC(=O)N[C@@H](Cc2c[nH]c3ccccc23)C(=O)N[C@@H](Cc2ccccc2)C(=O)N[C@H](Cc2ccccc2)CNC1=O |
| 1.26 nM (antagonist) | 8.2 | – | O=C1C[C@@H](NC[C@H](O)[C@@H](O)[C@H](O[C@@H]2O[C@H](CO)[C@H](O)[C@H](O)[C@H]2O)[C@H](O)CO)C(=O)NC[C@@H](Cc2ccccc2)NC(=O)[C@H](Cc2ccccc2)NC(=O)[C@H](Cc2c[nH]c3ccccc23)N1 |
| 0.126 nM (antagonist) | 9.1 | – | O=C1C[C@@H](NC(=O)CN2CCC(O)CC2)C(=O)NC[C@@H](Cc2ccccc2)NC(=O)[C@H](Cc2ccccc2)NC(=O)[C@H](Cc2c[nH]c3ccccc23)N1 |
| 0.398 nM (antagonist) | 8.8 | – | O=C1C[C@@H](NC[C@H](O)[C@@H](O)[C@H](O)[C@H](O)CO)C(=O)NC[C@@H](Cc2ccccc2)NC(=O)[C@H](Cc2ccccc2)NC(=O)[C@H](Cc2c[nH]c3ccccc23)N1 |
| 0.316 nM (antagonist) | 8.9 | – | O=C1C[C@@H](NC(=O)CN2CCC[C@H]2CO)C(=O)NC[C@@H](Cc2ccccc2)NC(=O)[C@H](Cc2ccccc2)NC(=O)[C@H](Cc2c[nH]c3ccccc23)N1 |
| 0.2 nM (antagonist) | 9 | – | CN1CCC(N[C@@H]2CC(=O)N[C@@H](Cc3c[nH]c4ccccc34)C(=O)N[C@@H](Cc3ccccc3)C(=O)N[C@H](Cc3ccccc3)CNC2=O)CC1 |
| 0.158 nM (antagonist) | 8.8 | – | CN(C1CCOCC1)[C@@H]1CC(=O)N[C@@H](Cc2c[nH]c3ccccc23)C(=O)N[C@@H](Cc2ccccc2)C(=O)N[C@H](Cc2ccccc2)CNC1=O |
| – | – | 7.5 | N[C@H]1CC(=O)N[C@@H](Cc2c[nH]c3ccccc23)C(=O)N[C@@H](Cc2ccccc2)C(=O)N[C@H](Cc2ccccc2)CNC1=O |

More lines, now with the values behind:

| SMILES | Ki [1] | pKb [2] | pKb [3] |
| --- | --- | --- | --- |
| O=C1C[C@@H](NC2CCS(=O)(=O)CC2)C(=O)NC[C@@H](Cc2ccccc2)NC(=O)[C@H](Cc2ccccc2)NC(=O)[C@H](Cc2c[nH]c3ccccc23)N1 | 0.158 nM (antagonist) | 9.3 | – |
| O=C1C[C@@H](NC(=O)CN2CC[S+]([O-])CC2)C(=O)NC[C@@H](Cc2ccccc2)NC(=O)[C@H](Cc2ccccc2)NC(=O)[C@H](Cc2c[nH]c3ccccc23)N1 | 0.316 nM (antagonist) | 8.7 | – |
| O=C1CC(NC(=O)[C@@H](O)[C@H](O)[C@@H](O[C@@H]2O[C@H](CO)[C@H](O)[C@H](O)[C@H]2O)[C@@H](O)CO)C(=O)NC[C@@H](Cc2ccccc2)NC(=O)[C@H](Cc2ccccc2)NC(=O)[C@H](Cc2c[nH]c3ccccc23)N1 (stereo partly specified) | 3.98 nM (antagonist) | 8.7 | – |
| NC(=O)C1CCN(CC(=O)N[C@@H]2CC(=O)N[C@@H](Cc3c[nH]c4ccccc34)C(=O)N[C@@H](Cc3ccccc3)C(=O)N[C@H](Cc3ccccc3)CNC2=O)CC1 | 0.501 nM (antagonist) | 9.2 | – |
| O=C1C[C@@H](N2CCC(N3CCOCC3)CC2)C(=O)NC[C@@H](Cc2ccccc2)NC(=O)[C@H](Cc2ccccc2)NC(=O)[C@H](Cc2c[nH]c3ccccc23)N1 | 0.2 nM (antagonist) | 8.9 | – |
| O=C1C[C@@H](NC(=O)CN2CCC(N3CC[S+]([O-])CC3)CC2)C(=O)NC[C@@H](Cc2ccccc2)NC(=O)[C@H](Cc2ccccc2)NC(=O)[C@H](Cc2c[nH]c3ccccc23)N1 | 0.251 nM (antagonist) | 9 | – |
| O=C1CCC(=O)N[C@@H](Cc2c[nH]c3ccccc23)C(=O)N[C@@H](Cc2ccccc2)C(=O)N[C@H](Cc2ccccc2)CN1 | – | 8.3 | – |
| O=C1C[C@@H](NC[C@H](O)[C@@H](O)[C@@H](O[C@H]2O[C@H](CO)[C@@H](O)[C@H](O)[C@H]2O)[C@H](O)CO)C(=O)NC[C@@H](Cc2ccccc2)NC(=O)[C@H](Cc2ccccc2)NC(=O)[C@H](Cc2c[nH]c3ccccc23)N1 | 0.631 nM (antagonist) | 8.5 | – |
| CC(=O)N[C@H]1[C@H](NC(=O)CCC(=O)N[C@@H]2CC(=O)N[C@@H](Cc3c[nH]c4ccccc34)C(=O)N[C@@H](Cc3ccccc3)C(=O)N[C@H](Cc3ccccc3)CNC2=O)O[C@H](CO)C(O)[C@@H]1O (single isomer, unassigned) | 1.58 nM (antagonist) | 7.6 | – |
| O=C1C[C@@H](NC2CC[S+]([O-])CC2)C(=O)NC[C@@H](Cc2ccccc2)NC(=O)[C@H](Cc2ccccc2)NC(=O)[C@H](Cc2c[nH]c3ccccc23)N1 (stereo partly specified) | 0.0251 nM (antagonist) | 9.1 | – |
| CN1CCN(CC(=O)N[C@@H]2CC(=O)N[C@@H](Cc3c[nH]c4ccccc34)C(=O)N[C@@H](Cc3ccccc3)C(=O)N[C@H](Cc3ccccc3)CNC2=O)CC1 | 1.58 nM (antagonist) | 8.5 | – |
| O=C1C[C@@H](NC2CCOCC2)C(=O)N[C@@H](Cc2c[nH]c3ccccc23)C(=O)N[C@@H](Cc2ccccc2)C(=O)N[C@H](Cc2ccccc2)CN1 | 7.94 nM (antagonist) | 7.4 | – |
| CS(=O)(=O)N1CCN([C@@H]2CC(=O)N[C@@H](Cc3c[nH]c4ccccc34)C(=O)N[C@@H](Cc3ccccc3)C(=O)N[C@H](Cc3ccccc3)CNC2=O)CC1 | 3.16 nM (antagonist) | 9.3 | – |
| O=C1C[C@@H](NC[C@H](O)[C@H](O)[C@@H](O[C@H]2O[C@H](CO)[C@@H](O[C@@H]3O[C@@H](CO)[C@H](O)[C@@H](O)[C@@H]3O)[C@H](O)[C@H]2O)[C@H](O)CO)C(=O)NC[C@@H](Cc2ccccc2)NC(=O)[C@H](Cc2ccccc2)NC(=O)[C@H](Cc2c[nH]c3ccccc23)N1 | 0.501 nM (antagonist) | 8.5 | – |
| O=C1C[C@@H](NC(=O)CN2CCOCC2)C(=O)NC[C@@H](Cc2ccccc2)NC(=O)[C@H](Cc2ccccc2)NC(=O)[C@H](Cc2c[nH]c3ccccc23)N1 | – | 8.5 | – |
| NC1CCN([C@@H]2CC(=O)N[C@@H](Cc3c[nH]c4ccccc34)C(=O)N[C@@H](Cc3ccccc3)C(=O)N[C@H](Cc3ccccc3)CNC2=O)CC1 | 5.01 nM (antagonist) | 8.5 | – |
| NS(=O)(=O)N1CCC(N[C@@H]2CC(=O)N[C@@H](Cc3c[nH]c4ccccc34)C(=O)N[C@@H](Cc3ccccc3)C(=O)N[C@H](Cc3ccccc3)CNC2=O)CC1 | 0.0501 nM (antagonist) | 9.5 | – |
| CC(=O)N[C@@H](CN[C@@H]1CC(=O)N[C@@H](Cc2c[nH]c3ccccc23)C(=O)N[C@@H](Cc2ccccc2)C(=O)N[C@H](Cc2ccccc2)CNC1=O)[C@@H](O)[C@H](O)[C@H](O)CO | 2 nM (antagonist) | 8.1 | – |
| O=C1C[C@@H](NC2CCSCC2)C(=O)NC[C@@H](Cc2ccccc2)NC(=O)[C@H](Cc2ccccc2)NC(=O)[C@H](Cc2c[nH]c3ccccc23)N1 | 0.1 nM (antagonist) | 7.8 | – |
| CS(=O)(=O)N1CCC(N[C@@H]2CC(=O)N[C@@H](Cc3c[nH]c4ccccc34)C(=O)N[C@@H](Cc3ccccc3)C(=O)N[C@H](Cc3ccccc3)CNC2=O)CC1 | 0.0631 nM (antagonist) | 9.5 | – |
